Measured values as given in ChEMBL document CHEMBL1148788 (J Med Chem, 2007).
Values joined by “and” are separate entries in the source; they are usually repeats but may differ in a detail not shown here. Identical values can stand only once. Active and inactive are the calls of the source. No cut-off for these calls is given here.

Tests used:
tsA201 [1] = assay: Displacement of [3H]methyllycaconitine from chimeric alpha-7nAChR W55A/Y195A mutant /5HT3A receptor in tsA201 cells; assay type: cell-based; conditions: Homo sapiens
Summary of the method: (§1)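 tsA-201 cells transiently transfected with 4 µg WT or mutant α7/5-HT3A chimera and assayed 2 days later. Membranes washed twice at 50000g in 50 mM Tris-HCl pH 7.2. Incubated with 0.5 nM [3H]MLA and compound for 2.5 h at room temperature with shaking; nonspecific binding with 5 mM (S)-nicotine. PEI-soaked GF/C filtration, scintillation counting. Ki derived; duplicate, 3–7 experiments.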

[2] = Displacement of [3H]methyllycaconitine from chimeric alpha-7nAChR K145R mutant /5HT3A receptor in tsA201 cells; assay type: cell-based, Homo sapiens; summary of the method: as §1
[3] = Antagonist activity at human alpha7nAChR Y93A mutant co-expressed with human Ric3 in tsA201 cells by FMP assay; assay type: functional, cell-based
[4] = Antagonist activity at human alpha7 nAChR W149Y mutant co-expressed with human Ric3 in tsA201 cells by FMP assay; assay type: functional, cell-based
[5] = Antagonist activity at human alpha-7 nAChR Y195A mutant coexpressed with human Ric3 in tsA201 cells by FMP assay; assay type: functional, cell-based
[6] = molecular target: Neuronal acetylcholine receptor; alpha4/beta2 (Rattus norvegicus, UniProt P09483+P12390); assay: Displacement of [3H]epibatidine from rat recombinant alpha-4-beta-2 nAChR in HEK293 cell line; assay type: cell-based
Chain of Neuronal acetylcholine receptor; alpha4/beta2 (P09483 whole entry): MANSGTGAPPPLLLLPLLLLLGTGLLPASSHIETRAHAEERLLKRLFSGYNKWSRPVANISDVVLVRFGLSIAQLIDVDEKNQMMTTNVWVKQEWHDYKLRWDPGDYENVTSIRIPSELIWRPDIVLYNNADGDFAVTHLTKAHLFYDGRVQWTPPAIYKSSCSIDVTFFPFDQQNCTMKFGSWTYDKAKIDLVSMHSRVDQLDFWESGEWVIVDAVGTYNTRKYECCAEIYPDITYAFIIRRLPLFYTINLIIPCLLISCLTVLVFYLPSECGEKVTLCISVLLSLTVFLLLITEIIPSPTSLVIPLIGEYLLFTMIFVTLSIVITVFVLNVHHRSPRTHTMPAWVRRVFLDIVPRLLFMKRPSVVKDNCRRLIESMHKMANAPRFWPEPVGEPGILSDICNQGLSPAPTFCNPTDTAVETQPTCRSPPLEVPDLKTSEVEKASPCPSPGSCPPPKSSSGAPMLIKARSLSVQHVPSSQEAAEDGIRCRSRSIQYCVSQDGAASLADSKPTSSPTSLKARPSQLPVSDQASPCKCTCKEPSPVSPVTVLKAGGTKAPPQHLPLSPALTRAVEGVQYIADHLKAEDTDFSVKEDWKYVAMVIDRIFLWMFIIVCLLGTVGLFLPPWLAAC
Chain of Neuronal acetylcholine receptor; alpha4/beta2 (P12390 whole entry): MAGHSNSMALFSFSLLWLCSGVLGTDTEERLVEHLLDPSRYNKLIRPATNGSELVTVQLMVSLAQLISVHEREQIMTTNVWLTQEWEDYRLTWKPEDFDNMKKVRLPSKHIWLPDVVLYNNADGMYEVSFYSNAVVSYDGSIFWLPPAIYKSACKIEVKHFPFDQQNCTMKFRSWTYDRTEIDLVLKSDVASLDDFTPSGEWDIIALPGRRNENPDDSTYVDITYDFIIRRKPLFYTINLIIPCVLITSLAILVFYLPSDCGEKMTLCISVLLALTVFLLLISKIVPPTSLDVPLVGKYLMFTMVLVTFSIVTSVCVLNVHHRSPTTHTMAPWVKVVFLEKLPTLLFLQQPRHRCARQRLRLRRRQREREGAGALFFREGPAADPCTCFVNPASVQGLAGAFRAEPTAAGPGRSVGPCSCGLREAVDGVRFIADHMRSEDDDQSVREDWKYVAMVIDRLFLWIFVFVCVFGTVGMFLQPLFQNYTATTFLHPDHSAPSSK

[7] = molecular target: Neuronal acetylcholine receptor; alpha4/beta4 (Rattus norvegicus, UniProt P09483+P12392); assay: Displacement of [3H]epibatidine from recombinant rat alpha-4-beta-4 nAChr in HEK293 cell line; assay type: cell-based
Chain of Neuronal acetylcholine receptor; alpha4/beta4 (P09483 whole entry): as the sequence (P09483 whole entry) above
Chain of Neuronal acetylcholine receptor; alpha4/beta4 (P12392 whole entry): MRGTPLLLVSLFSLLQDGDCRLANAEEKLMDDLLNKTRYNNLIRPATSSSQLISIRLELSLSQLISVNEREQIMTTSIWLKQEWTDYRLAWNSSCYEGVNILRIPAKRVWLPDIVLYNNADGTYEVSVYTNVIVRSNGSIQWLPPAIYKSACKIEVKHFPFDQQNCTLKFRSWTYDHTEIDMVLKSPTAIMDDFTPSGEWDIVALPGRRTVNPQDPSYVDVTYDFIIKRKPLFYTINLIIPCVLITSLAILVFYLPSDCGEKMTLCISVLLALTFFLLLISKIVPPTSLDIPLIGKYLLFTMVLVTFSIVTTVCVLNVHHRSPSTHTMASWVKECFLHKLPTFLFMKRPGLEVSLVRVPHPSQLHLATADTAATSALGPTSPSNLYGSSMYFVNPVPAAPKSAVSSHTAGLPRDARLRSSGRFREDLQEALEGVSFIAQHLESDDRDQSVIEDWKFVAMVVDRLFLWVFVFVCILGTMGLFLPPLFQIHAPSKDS

[8] = molecular target: T1, Neuronal acetylcholine receptor subunit alpha-7 (Homo sapiens, UniProt P36544); assay: Displacement of [3H]methyllycaconitine from human alpha-7 in tsA201 cells coexpressed with 5HT3A receptor; assay type: cell-based
Target sequence in this assay (P36544 whole entry): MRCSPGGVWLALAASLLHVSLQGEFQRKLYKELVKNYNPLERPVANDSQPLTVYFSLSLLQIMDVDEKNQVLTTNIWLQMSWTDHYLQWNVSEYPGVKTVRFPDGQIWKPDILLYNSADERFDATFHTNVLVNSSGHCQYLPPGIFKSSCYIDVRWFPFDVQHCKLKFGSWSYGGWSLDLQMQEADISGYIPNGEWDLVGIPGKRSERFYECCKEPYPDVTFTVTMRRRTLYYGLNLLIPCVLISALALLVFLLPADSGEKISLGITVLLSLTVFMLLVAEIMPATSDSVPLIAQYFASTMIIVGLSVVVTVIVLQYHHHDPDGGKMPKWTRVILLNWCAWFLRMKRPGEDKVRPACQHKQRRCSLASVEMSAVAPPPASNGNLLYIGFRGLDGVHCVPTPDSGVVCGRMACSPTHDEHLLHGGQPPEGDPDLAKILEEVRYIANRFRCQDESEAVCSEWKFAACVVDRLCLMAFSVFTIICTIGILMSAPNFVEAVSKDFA

[9] = molecular target: T2, 5-hydroxytryptamine receptor 3A (Homo sapiens, UniProt P46098); assay: Displacement of [3H]GR65630 from human 5HT3A receptor in HEK293 cells; assay type: cell-based
T2 sequence (P46098 whole entry): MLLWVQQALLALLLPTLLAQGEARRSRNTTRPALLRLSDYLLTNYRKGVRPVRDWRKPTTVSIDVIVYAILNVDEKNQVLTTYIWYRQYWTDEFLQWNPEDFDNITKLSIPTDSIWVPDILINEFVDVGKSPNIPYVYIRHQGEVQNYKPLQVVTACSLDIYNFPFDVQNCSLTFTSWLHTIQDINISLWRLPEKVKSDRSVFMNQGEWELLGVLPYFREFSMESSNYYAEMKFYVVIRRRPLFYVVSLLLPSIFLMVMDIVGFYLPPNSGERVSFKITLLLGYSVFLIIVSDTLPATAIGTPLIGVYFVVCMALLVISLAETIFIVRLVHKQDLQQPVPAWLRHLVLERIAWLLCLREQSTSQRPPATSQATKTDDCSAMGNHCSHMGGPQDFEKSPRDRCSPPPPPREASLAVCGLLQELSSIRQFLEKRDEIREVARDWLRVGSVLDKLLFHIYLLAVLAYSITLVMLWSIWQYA

[10] = molecular target: T1, Neuronal acetylcholine receptor subunit alpha-7; assay: Antagonist activity at human alpha-7 nAChR in tsA201 cells coexpressed with Ric3 by FMP assay; assay type: functional, cell-based
Target sequence in this assay (P36544 whole entry): as the sequence (P36544 whole entry) above

[11] = molecular target: Neuronal acetylcholine receptor; alpha3/beta4 (Rattus norvegicus, UniProt P04757+P12392); assay: Antagonist activity at rat alpha3beta4 nAChR expressed in HEK293 cells by FMP assay; assay type: functional, cell-based, Homo sapiens
Chain of Neuronal acetylcholine receptor; alpha3/beta4 (P04757 whole entry): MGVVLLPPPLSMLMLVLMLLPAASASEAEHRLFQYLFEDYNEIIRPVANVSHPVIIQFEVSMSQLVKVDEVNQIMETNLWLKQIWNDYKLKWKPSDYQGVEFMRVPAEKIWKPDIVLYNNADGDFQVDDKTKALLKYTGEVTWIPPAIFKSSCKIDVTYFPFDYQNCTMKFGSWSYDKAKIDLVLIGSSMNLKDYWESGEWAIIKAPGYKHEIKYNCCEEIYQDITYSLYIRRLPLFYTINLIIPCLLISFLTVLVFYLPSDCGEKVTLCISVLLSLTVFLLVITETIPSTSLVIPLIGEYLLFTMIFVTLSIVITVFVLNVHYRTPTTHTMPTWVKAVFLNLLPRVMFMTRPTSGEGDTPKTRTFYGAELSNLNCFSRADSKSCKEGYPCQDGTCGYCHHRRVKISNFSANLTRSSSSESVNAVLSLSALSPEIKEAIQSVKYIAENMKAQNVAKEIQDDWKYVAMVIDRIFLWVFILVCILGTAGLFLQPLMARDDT
Chain of Neuronal acetylcholine receptor; alpha3/beta4 (P12392 whole entry): as the sequence (P12392 whole entry) above

cells = assay type: functional, cell-based; conditions: Homo sapiens, HEK293
[12] = molecular target: T3, Glycine receptor subunit alpha-1 (Homo sapiens, UniProt P23415); assay: Antagonist activity at human glycine alpha-1 receptor in HEK293 cells by FMP assay; assay type: functional, cell-based
T3 sequence (P23415 whole entry): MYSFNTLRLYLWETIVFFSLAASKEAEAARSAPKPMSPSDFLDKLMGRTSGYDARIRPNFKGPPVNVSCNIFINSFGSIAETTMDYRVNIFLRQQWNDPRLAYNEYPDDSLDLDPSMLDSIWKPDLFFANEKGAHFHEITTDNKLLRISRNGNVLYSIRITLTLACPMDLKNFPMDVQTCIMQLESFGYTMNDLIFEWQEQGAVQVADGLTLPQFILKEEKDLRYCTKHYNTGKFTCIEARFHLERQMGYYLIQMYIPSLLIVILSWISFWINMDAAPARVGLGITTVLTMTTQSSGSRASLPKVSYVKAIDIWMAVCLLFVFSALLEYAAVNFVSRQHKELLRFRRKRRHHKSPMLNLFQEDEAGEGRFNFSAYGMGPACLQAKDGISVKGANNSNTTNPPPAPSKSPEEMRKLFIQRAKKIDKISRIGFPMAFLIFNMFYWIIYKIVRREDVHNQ

[13] = molecular target: T1, Neuronal acetylcholine receptor subunit alpha-7; assay: Displacement of [3H]methyllycaconitine from chimeric alpha7nAChR/5HT3A in tsA201 cells; assay type: cell-based
Target sequence in this assay (P36544 23-502 limits assumed): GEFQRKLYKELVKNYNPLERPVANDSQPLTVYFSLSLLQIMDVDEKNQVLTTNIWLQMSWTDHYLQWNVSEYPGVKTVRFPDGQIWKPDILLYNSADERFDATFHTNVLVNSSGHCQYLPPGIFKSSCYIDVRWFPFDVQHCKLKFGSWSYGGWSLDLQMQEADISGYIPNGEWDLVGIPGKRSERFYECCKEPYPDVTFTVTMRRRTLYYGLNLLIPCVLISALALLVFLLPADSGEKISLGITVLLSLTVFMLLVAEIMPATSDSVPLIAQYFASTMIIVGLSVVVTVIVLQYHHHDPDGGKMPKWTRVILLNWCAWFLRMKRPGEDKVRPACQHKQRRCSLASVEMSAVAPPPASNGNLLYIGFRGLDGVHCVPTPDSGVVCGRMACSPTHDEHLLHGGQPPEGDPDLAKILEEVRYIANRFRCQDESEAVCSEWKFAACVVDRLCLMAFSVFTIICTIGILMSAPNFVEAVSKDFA

[14] = Displacement of [3H]methyllycaconitine from chimeric alpha7nAChR W55Y mutant/5HT3A receptor in tsA201 cells; assay type: cell-based, Homo sapiens; summary of the method: as §1
[15] = Displacement of [3H]methyllycaconitine from chimeric alpha7nAChR R79A mutant/5HT3A receptor R79A mutant in tsA201 cells; assay type: cell-based, Homo sapiens; summary of the method: as §1
tsA201 [16] = assay: Displacement of [3H]methyllycaconitine from chimeric alpha-7nAChR Y93A mutant/5HT3A receptor in tsA201 cells; assay type: cell-based; conditions: Homo sapiens; summary of the method: as §1
[17] = Displacement of [3H]methyllycaconitine from chimeric alpha-7nAChR N107A mutant/5HT3A receptor in tsA201 cells; assay type: cell-based, Homo sapiens; summary of the method: as §1
[18] = Displacement of [3H]methyllycaconitine from chimeric alpha7nAChR K145A mutant/5HT3A receptor in tsA201 cells; assay type: cell-based, Homo sapiens; summary of the method: as §1
[19] = Displacement of [3H]methyllycaconitine from chimeric alpha-7nAChR S148A mutant /5HT3A receptor in tsA201 cells; assay type: cell-based, Homo sapiens; summary of the method: as §1
tsA201 [20] = assay: Displacement of [3H]methyllycaconitine from chimeric alpha-7nAChR W149A mutant/5HT3A receptor in tsA201 cells; assay type: cell-based; conditions: Homo sapiens; summary of the method: as §1
tsA201 [21] = assay: Displacement of [3H]methyllycaconitine from chimeric alpha-7nAChR W149Y mutant/5HT3A receptor W149Y mutant in tsA201 cells; assay type: cell-based; conditions: Homo sapiens; summary of the method: as §1
[22] = Displacement of [3H]methyllycaconitine from chimeric alpha-7nAChR Y168A mutant/5HT3A receptor in tsA201 cells; assay type: cell-based, Homo sapiens; summary of the method: as §1
[23] = molecular target: T1, Neuronal acetylcholine receptor subunit alpha-7
Target sequence in this assay (P36544 whole entry): as the sequence (P36544 whole entry) above

**Q.** For O=[N+]([O-])c1ccc(C[N+]23CC[C@@H]4[C@@H]5[C@@H]6[C@@H](OCC=C(C2)[C@@H]6C[C@@H]43)N2c3ccccc3[C@@]34CC[N+]6(Cc7ccc([N+](=O)[O-])cc7)CC7=CCO[C@H]([C@@H]([C@H]23)[C@H]7C[C@@H]46)N5c2ccccc2)cc1.[Br-].[Br-] (some centres not stated), which Activity (tsA201 [1]) is on record?
**A.** inactive

**Q.** What about the Ki [2] of the same molecule?
**A.** 58 nM

**Q.** And the pKi [2]?
**A.** 7.24

**Q.** What about the IC50 ([3]; read-out: IC50) of the same molecule?
**A.** 19000 nM

**Q.** And the IC50 ([3]; read-out: pIC50 (converted))?
**A.** 19500 nM

**Q.** What about the IC50 ([4]; read-out: IC50) of the same molecule?
**A.** 1200 nM

**Q.** And the IC50 ([4]; read-out: pIC50 (converted))?
**A.** 1170 nM

**Q.** What about the IC50 ([5]; read-out: IC50) of the same molecule?
**A.** 25000 nM

**Q.** What about the IC50 ([5]; read-out: pIC50 (converted)) of the same molecule?
**A.** 25100 nM

**Q.** What about the pKi ([6]; hek293) of the same molecule?
**A.** < 4

**Q.** What about the Ki ([6]; read-out: Ki) of the same molecule?
**A.** > 100000 nM

**Q.** And the Ki [7]?
**A.** > 100000 nM

**Q.** What about the pKi ([7]; hek293) of the same molecule?
**A.** < 4

**Q.** What about the Ki ([8]; read-out: Ki) of the same molecule?
**A.** 22 nM

**Q.** What about the Ki ([8]; read-out: pKi (converted)) of the same molecule?
**A.** 20 nM

**Q.** And the Ki [9]?
**A.** 23000 nM

**Q.** What about the IC50 ([10]; read-out: IC50) of the same molecule?
**A.** 370 nM

**Q.** What about the IC50 ([10]; read-out: pIC50 (converted)) of the same molecule?
**A.** 372 nM

**Q.** And the pIC50 ([11]; hek293)?
**A.** < 4

**Q.** What about the IC50 ([11]; read-out: IC50) of the same molecule?
**A.** > 100000 nM

**Q.** And the IC50 (cells; read-out: IC50)?
**A.** > 100000 nM

**Q.** And the IC50 (cells; read-out: pIC50 (converted))?
**A.** > 100000 nM

**Q.** What about the IC50 [12] of the same molecule?
**A.** > 100000 nM

**Q.** And the pIC50 ([12]; hek293)?
**A.** < 4

**Q.** And the Ki [13]?
**A.** 18 nM

**Q.** What about the pKi [13] of the same molecule?
**A.** 7.74

**Q.** And the Ki [14]?
**A.** 37 nM

**Q.** What about the pKi [14] of the same molecule?
**A.** 7.43

**Q.** What about the Ki [15] of the same molecule?
**A.** 32 nM

**Q.** And the pKi [15]?
**A.** 7.5

**Q.** And the Activity (tsA201 [16])?
**A.** inactive

**Q.** What about the Ki [17] of the same molecule?
**A.** 17 nM

**Q.** And the pKi [17]?
**A.** 7.76

**Q.** What about the Ki [18] of the same molecule?
**A.** 28 nM

**Q.** And the pKi [18]?
**A.** 7.56

**Q.** And the Ki [19]?
**A.** 160 nM

**Q.** What about the pKi [19] of the same molecule?
**A.** 6.8

**Q.** What about the Activity (tsA201 [20]) of the same molecule?
**A.** inactive

**Q.** What about the Activity (tsA201 [21]) of the same molecule?
**A.** inactive

**Q.** What about the Ki [22] of the same molecule?
**A.** 34 nM

**Q.** What about the pKi [22] of the same molecule?
**A.** 7.47

**Q.** What about the IC50 [23] of the same molecule?
**A.** 360 nM and 363 nM
